{
  "source": "paper PMC3215888",
  "about": "(Cancer Chemotherapy and Pharmacology, 2011)",
  "format_in_all_cases": "in vivo, mice",
  "key": {"[1]": {"test_system": "Rh65 ALV Rhabdomyosarcoma xenograft", "details": "20.8 mg/kg", "procedure,_shortened": "(§1)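 Female CB17 scid mice bearing subcutaneous tumors, 10 per group. Dosed by oral gavage twice daily, 5 days weekly for 6 weeks, at 20.8, 10.4, 5.2 or 2.6 mg/kg, in 10% 2-hydroxypropyl-β-cyclodextrin/1% sodium bicarbonate. Event = quadrupled tumor volume; EFS by Kaplan–Meier, exact log-rank test. Per-mouse scores PD/SD/PR (≥50% regression)/CR (<0.10 cm3)/MCR; group median reported. PR, CR and MCR count as objective responses.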"}, "[2]": {"test_system": "NB-EBc1 Neuroblastoma xenograft", "procedure,_shortened": "as §1"}, "[3]": {"test_system": "NB-1382 Neuroblastoma xenograft", "details": "20.8 mg/kg", "procedure,_shortened": "as §1"}, "[4]": {"test_system": "NB-1771 Neuroblastoma xenograft", "procedure,_shortened": "as §1"}},
  "note": "Like-named read-outs stand apart in the source and are kept apart here.",
  "data": [
    {"smiles": "COc1cc(Nc2ncc3c(n2)-c2ccc(Cl)cc2C(c2c(F)cccc2OC)=NC3)ccc1C(=O)O", "note": "[MLN8237]", "values": [
      {"measurement": "Response activity", "setting": "[1]", "value": "High"},
      {"measurement": "Tumor volume T/C", "setting": "[1]", "value": 0.01},
      {"measurement": "Median RTV/hCD45 at end of study", "setting": "[1]; RTV", "value": 0.0},
      {"measurement": "EFS T/C", "setting": "[2]; 2.6 mg/kg", "value": 1.7},
      {"measurement": "EFS activity", "setting": "[2]; 2.6 mg/kg", "value": "Low"},
      {"measurement": "Estimate of median time to event", "setting": "[2]; 2.6 mg/kg", "value": 9.6, "unit": "days"},
      {"measurement": "Median group response", "setting": "[2]; 2.6 mg/kg", "value": "PD2 (if the TGD value >1.5, the mouse was considered PD2)"},
      {"measurement": "Response activity", "setting": "[2]; 2.6 mg/kg", "value": "Int"},
      {"measurement": "Tumor volume T/C", "setting": "[2]; 2.6 mg/kg", "value": 0.57},
      {"measurement": "Median RTV/hCD45 at end of study", "setting": "[2]; 2.6 mg/kg", "value": ">4"},
      {"measurement": "EFS T/C", "setting": "[2]; 5.2 mg/kg", "value": 2.0},
      {"measurement": "EFS activity", "setting": "[2]; 5.2 mg/kg", "value": "Low"},
      {"measurement": "Estimate of median time to event", "setting": "[2]; 5.2 mg/kg", "value": 11.3, "unit": "days"},
      {"measurement": "Median group response", "setting": "[2]; 5.2 mg/kg", "value": "PD2 (if the TGD value >1.5, the mouse was considered PD2)"},
      {"measurement": "Response activity", "setting": "[2]; 5.2 mg/kg", "value": "Int"},
      {"measurement": "Tumor volume T/C", "setting": "[2]; 5.2 mg/kg", "value": 0.44},
      {"measurement": "Median RTV/hCD45 at end of study", "setting": "[2]; 5.2 mg/kg", "value": ">4"},
      {"measurement": "EFS T/C", "setting": "[2]; 10.4 mg/kg", "value": 3.1},
      {"measurement": "EFS activity", "setting": "[2]; 10.4 mg/kg", "value": "Int"},
      {"measurement": "Estimate of median time to event", "setting": "[2]; 10.4 mg/kg", "value": 17.9, "unit": "days"},
      {"measurement": "Median group response", "setting": "[2]; 10.4 mg/kg", "value": "PD2 (if the TGD value >1.5, the mouse was considered PD2)"},
      {"measurement": "Response activity", "setting": "[2]; 10.4 mg/kg", "value": "Int"},
      {"measurement": "Tumor volume T/C", "setting": "[2]; 10.4 mg/kg", "value": 0.22},
      {"measurement": "Median RTV/hCD45 at end of study", "setting": "[2]; 10.4 mg/kg", "value": ">4"},
      {"measurement": "EFS T/C", "setting": "[2]; 20.8 mg/kg", "value": ">7.2"},
      {"measurement": "EFS activity", "setting": "[2]; 20.8 mg/kg", "value": "High"},
      {"measurement": "Median group response", "setting": "[2]; 20.8 mg/kg", "value": "MCR"},
      {"measurement": "Response activity", "setting": "[2]; 20.8 mg/kg", "value": "High"},
      {"measurement": "Tumor volume T/C", "setting": "[2]; 20.8 mg/kg", "value": 0.15},
      {"measurement": "Median RTV/hCD45 at end of study", "setting": "[2]; 20.8 mg/kg", "value": 0.3},
      {"measurement": "EFS T/C", "setting": "[3]", "value": ">1.7"},
      {"measurement": "Median group response", "setting": "[3]", "value": "PD2 (if the TGD value >1.5, the mouse was considered PD2)"},
      {"measurement": "Response activity", "setting": "[3]", "value": "Int"},
      {"measurement": "Tumor volume T/C", "setting": "[3]", "value": 0.31},
      {"measurement": "Median RTV/hCD45 at end of study", "setting": "[3]; RTV", "value": 2.1},
      {"measurement": "EFS T/C", "setting": "[4]; 2.6 mg/kg", "value": 1.9},
      {"measurement": "EFS activity", "setting": "[4]; 2.6 mg/kg", "value": "Low"},
      {"measurement": "Estimate of median time to event", "setting": "[4]; 2.6 mg/kg", "value": 38.2, "unit": "days"},
      {"measurement": "Median group response", "setting": "[4]; 2.6 mg/kg", "value": "PD2 (if the TGD value >1.5, the mouse was considered PD2)"},
      {"measurement": "Response activity", "setting": "[4]; 2.6 mg/kg", "value": "Int"},
      {"measurement": "Tumor volume T/C", "setting": "[4]; 2.6 mg/kg", "value": 0.38},
      {"measurement": "Median RTV/hCD45 at end of study", "setting": "[4]; 2.6 mg/kg", "value": ">4"},
      {"measurement": "EFS T/C", "setting": "[4]; 5.2 mg/kg", "value": ">2.1"},
      {"measurement": "EFS activity", "setting": "[4]; 5.2 mg/kg", "value": "Int"},
      {"measurement": "Median group response", "setting": "[4]; 5.2 mg/kg", "value": "PD2 (if the TGD value >1.5, the mouse was considered PD2)"},
      {"measurement": "Response activity", "setting": "[4]; 5.2 mg/kg", "value": "Int"},
      {"measurement": "Tumor volume T/C", "setting": "[4]; 5.2 mg/kg", "value": 0.38},
      {"measurement": "Median RTV/hCD45 at end of study", "setting": "[4]; 5.2 mg/kg", "value": 2.2},
      {"measurement": "EFS T/C", "setting": "[4]; 10.4 mg/kg", "value": ">2.1"},
      {"measurement": "EFS activity", "setting": "[4]; 10.4 mg/kg", "value": "High"},
      {"measurement": "Median group response", "setting": "[4]; 10.4 mg/kg", "value": "MCR"},
      {"measurement": "Response activity", "setting": "[4]; 10.4 mg/kg", "value": "High"},
      {"measurement": "Tumor volume T/C", "setting": "[4]; 10.4 mg/kg", "value": 0.08},
      {"measurement": "Median RTV/hCD45 at end of study", "setting": "[4]; 10.4 mg/kg", "value": 0.0},
      {"measurement": "EFS T/C", "setting": "[4]; 20.8 mg/kg", "value": ">2.1"},
      {"measurement": "EFS activity", "setting": "[4]; 20.8 mg/kg", "value": "High"},
      {"measurement": "Median group response", "setting": "[4]; 20.8 mg/kg", "value": "MCR"},
      {"measurement": "Response activity", "setting": "[4]; 20.8 mg/kg", "value": "High"},
      {"measurement": "Tumor volume T/C", "setting": "[4]; 20.8 mg/kg", "value": 0.02},
      {"measurement": "Median RTV/hCD45 at end of study", "setting": "[4]; 20.8 mg/kg", "value": 0.0}
    ]}
  ]
}
